Experimental data: publication PMC6045484 (ACS Omega, 2018)
Values after ≈ are worked out from the molar mass of the structure shown.

How the values were obtained:
[1] = tested on: multidrug-resistant P. yoelii nigeriensis; assay: blood-schizontocidal activity against P. yoelii nigeriensis infection in mice; format: in vivo, Plasmodium yoelii nigeriensis; settings: Swiss mice
How it was run: (§1)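 Swiss mice of either sex (about 15–20 g, same age), six per group, inoculated intraperitoneally on day 0 with 1 × 10^7 infected erythrocytes from a donor mouse. Oral test compound at 100, 50, 25 or 10 mg/kg, CQ diphosphate (10 mg/kg/day × 4) or vehicle started 4 h later, on D0 to D+3. Giemsa tail-blood smears on D+4 and D+7. Curative: parasites eliminated, no relapse, all mice surviving to D+60.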

[2] = tested on: SK-MEL, KB, BT-549, SK-OV-3, VERO and LLC-PK1 cells; assay: cytotoxicity, neutral red uptake assay; format: cell-based, mammalian; settings: highest test concentration 4760 ng/mL
How it was run: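 Cells seeded at 25 000/well and allowed 24 h to reach confluence. Test compound was then added and incubated 48 h. Viable cells were counted by a modified neutral red uptake method. The panel was four human cancer lines and two noncancerous mammalian kidney lines. Doxorubicin served as positive control and DMSO as negative control.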

SA (ATCC29213) = assay: in vitro antibacterial activity; format: cell-based; settings: Staphylococcus aureus
How it was run: (§2)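 Test compound serially diluted in 20% DMSO/saline and plated in duplicate, up to 20 μg/mL. Inoculum in cation-adjusted Mueller–Hinton broth, pH 7.3, set by OD630 to 5 × 10^5 CFU/mL. Incubated 16–20 h at 35 °C; 530 nm read before and after. IC50 is 50% growth inhibition; MIC is no detectable growth. MBC from clear wells subcultured on agar. Ciprofloxacin control.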

C. neoformans ATCC90113 = assay: in vitro antifungal activity; format: cell-based, Cryptococcus neoformans
How it was run: (§3)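 Modified NCCLS broth method in Sabouraud dextrose. Inoculum set by OD630 to 1.5 × 10^3 CFU/mL. Test compound serially diluted in 20% DMSO/saline, duplicate wells, up to 20 μg/mL. Incubated 70–74 h at 35 °C; 530 nm read before and after. IC50 is 50% growth inhibition; MIC is no detectable growth. MFC from clear wells subcultured on agar. Amphotericin B control.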

P. falciparum (W2) = assay: in vitro antimalarial activity, plasmodial LDH; format: cell-based, Plasmodium falciparum
How it was run: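 P. falciparum-infected erythrocytes (2% parasitemia, 2% hematocrit) in RPMI 1640 with 10% human serum and 60 μg/mL amikacin. Exposed to test compound dilutions for 72 h at 37 °C under 90% N2/5% O2/5% CO2. LDH measured with Malstat reagent (30 min, room temperature), then NBT/PES for 1 h in the dark, stopped with 5% acetic acid, read at 650 nm. IC50 from dose-response curves.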

[3] = tested on: L. donovani promastigotes; assay: in vitro antileishmanial activity, alamarBlue assay; format: cell-based, Leishmania donovani; settings: Leishmania donovani, 48 h
[4] = tested on: M. intracellulare (ATCC23068); assay: in vitro antibacterial activity, modified alamarBlue procedure; format: cell-based, Mycobacterium intracellulare
How it was run: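 Modified alamarBlue microplate method. Test compound serially diluted in 20% DMSO/saline, duplicate wells, up to 20 μg/mL. Inoculum 2.0 × 10^6 CFU/mL in Middlebrook 7H9 with OADC, pH 7.3, containing 5% alamarBlue. Incubated 70–74 h at 37 °C, 10% CO2; fluorescence 544ex/590em read before and after. MIC: no blue-to-pink change. MBC by subculturing blue wells on agar. Ciprofloxacin control.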

P. falciparum (D6) = assay: in vitro antimalarial activity, plasmodial LDH; format: cell-based, Plasmodium falciparum
MRSA (ATCC33591) = assay: in vitro antibacterial activity; format: cell-based, methicillin-resistant Staphylococcus aureus
How it was run: as §2

[5] = tested on: P. berghei (sensitive strain); assay: blood-schizontocidal activity against P. berghei infection in mice; format: in vivo, Plasmodium berghei; settings: Swiss mice
How it was run: as §1

C. albicans ATCC90028 = assay: in vitro antifungal activity; format: cell-based, Candida albicans
How it was run: as §3

A. fumigatus ATCC 90906 = assay: in vitro antifungal activity; format: cell-based, Aspergillus fumigatus
How it was run: as §3

C. glabrata ATCC90030 = assay: in vitro antifungal activity; format: cell-based, Candida glabrata
How it was run: as §3

C. krusei ATCC6258 = assay: in vitro antifungal activity; format: cell-based, Candida krusei
How it was run: as §3

[6] = highest test concentration 20 μg/mL
[7] = methicillin-resistant S. aureus, highest test concentration 20 μg/mL

Q: `CCCCCCCCOc1c(OC)cc(NC(C)CCCN)c2nc(C(C)(C)C)ccc12` (stereo not shown) [compound 49, N^4-(2-tert-Butyl-6-methoxy-5-(octyloxy)quinolin-8-yl)pentane-1,4-diamine] was tested. Which “P. yoelii nigeriensis blood-schizontocidal activity (mice cured/treated)” value ([1]; 25 mg/kg/day × 4, oral) did it give?
A: inactive (0/6)

Q: What about the “P. yoelii nigeriensis blood-schizontocidal activity (mice cured/treated)” value ([1]; 50 mg/kg/day × 4, oral) of the same compound?
A: active (3/6)

Q: And the “P. yoelii nigeriensis blood-schizontocidal activity (mice cured/treated)” value ([1]; 100 mg/kg/day × 4, oral)?
A: active (4/6)

Q: What about the “cytotoxicity CTX” value [2] of the same compound?
A: NC (NC, not cytotoxic up to 4760 ng/mL (4.76 μg/mL))

Q: And the IC50 (SA (ATCC29213); ATCC29213, read-out: IC50 (concentration that affords 50% growth inhibition), SA)?
A: 3.4 µg/mL (≈ 7.66 µM)

Q: What about the MBC (SA (ATCC29213); ATCC29213, read-out: MBC (minimum bactericidal concentration), SA) of the same compound?
A: 10 µg/mL (≈ 22.5 µM)

Q: What about the MIC (SA (ATCC29213); ATCC29213, read-out: MIC, SA) of the same compound?
A: 5 µg/mL (≈ 11.3 µM)

Q: What about the IC50 (C. neoformans ATCC90113; Cryptococcus neoformans, ATCC90113, read-out: C. neoformans IC50) of the same compound?
A: 2.15 µg/mL (≈ 4.85 µM)

Q: What about the MFC (C. neoformans ATCC90113; Cryptococcus neoformans, ATCC90113, read-out: C. neoformans MFC) of the same compound?
A: 5 µg/mL (≈ 11.3 µM)

Q: And the MIC (C. neoformans ATCC90113; Cryptococcus neoformans, ATCC90113, read-out: C. neoformans MIC)?
A: 5 µg/mL (≈ 11.3 µM)

Q: And the IC50 (P. falciparum (W2); Plasmodium falciparum, W2, 72 h, read-out: P. falciparum (W2) IC50, CQ-resistant W2 strain, 72 h)?
A: 0.04 µg/mL (≈ 0.0902 µM)

Q: And the IC50 ([3]; read-out: L. donovani IC50, promastigotes, 48 h)?
A: 5.2 µg/mL (≈ 11.7 µM)

Q: What about the IC90 ([3]; read-out: L. donovani IC90, promastigotes, 48 h) of the same compound?
A: > 40 µg/mL

Q: And the IC50 ([4]; Mycobacterium intracellulare, ATCC23068, read-out: IC50 (concentration that affords 50% growth inhibition), M. intracellulare)?
A: 7.43 µg/mL (≈ 16.7 µM)

Q: And the MBC ([4]; Mycobacterium intracellulare, ATCC23068, read-out: MBC (minimum bactericidal concentration), M. intracellulare)?
A: 20 µg/mL (≈ 45.1 µM)

Q: What about the MIC ([4]; Mycobacterium intracellulare, ATCC23068, read-out: MIC, M. intracellulare) of the same compound?
A: 10 µg/mL (≈ 22.5 µM)

Q: And the IC50 (P. falciparum (D6); Plasmodium falciparum, D6, 72 h, read-out: P. falciparum (D6) IC50)?
A: 0.053 µg/mL (≈ 0.119 µM)

Q: And the MIC (MRSA (ATCC33591); Staphylococcus aureus, ATCC33591|MRSA, read-out: MIC, MRSA)?
A: 5 µg/mL (≈ 11.3 µM)

Q: What about the “P. berghei blood-schizontocidal activity (mice cured/treated)” value ([5]; 10 mg/kg/day × 4, oral) of the same compound?
A: active (4/6)

Q: And the “P. berghei blood-schizontocidal activity (mice cured/treated)” value ([5]; 25 mg/kg/day × 4, oral)?
A: curative (6/6)

Q: And the “P. berghei blood-schizontocidal activity (mice cured/treated)” value ([5]; 50 mg/kg/day × 4, oral)?
A: curative (6/6)

Q: What about the “P. berghei blood-schizontocidal activity (mice cured/treated)” value ([5]; 100 mg/kg/day × 4, oral) of the same compound?
A: curative (6/6)

Q: What about the IC50 (C. albicans ATCC90028; Candida albicans, ATCC90028, read-out: C. albicans IC50) of the same compound?
A: 7.44 µg/mL (≈ 16.8 µM)

Q: What about the MFC (C. albicans ATCC90028; Candida albicans, ATCC90028, read-out: C. albicans MFC) of the same compound?
A: 10 µg/mL (≈ 22.5 µM)

Q: What about the MIC (C. albicans ATCC90028; Candida albicans, ATCC90028, read-out: C. albicans MIC) of the same compound?
A: 10 µg/mL (≈ 22.5 µM)

Q: And the IC50 (A. fumigatus ATCC 90906; Aspergillus fumigatus, ATCC90906, read-out: A. fumigatus IC50)?
A: > 20 µg/mL

Q: What about the MFC (A. fumigatus ATCC 90906; Aspergillus fumigatus, ATCC90906, read-out: A. fumigatus MFC) of the same compound?
A: > 20 µg/mL

Q: What about the MIC (A. fumigatus ATCC 90906; Aspergillus fumigatus, ATCC90906, read-out: A. fumigatus MIC) of the same compound?
A: > 20 µg/mL

Q: Which results are given for `CCCCCCCCOc1c(OC)cc(NC(C)CCCNC(=O)C(N)CCCCN)c2nc(C(C)(C)C)ccc12` (stereo not shown) [compound 117, 2,6-Diamino-N-(4-(2-tert-butyl-6-methoxy-5-(octyloxy)quinolin-8-lamino)pentyl)-hexanamide]?
A: cytotoxicity CTX [2]: NC (NC, not cytotoxic up to 4760 ng/mL (4.76 μg/mL)); IC50 (concentration that affords 50% growth inhibition), SA (SA (ATCC29213); [6]): NA (NA, no activity at the highest test concentration of 20 μg/mL); MBC (minimum bactericidal concentration), SA (SA (ATCC29213); [6]): NA (NA, no activity at the highest test concentration of 20 μg/mL); MIC, SA (SA (ATCC29213); [6]): NA (NA, no activity at the highest test concentration of 20 μg/mL); C. neoformans IC50 (C. neoformans ATCC90113): 11.92 µg/mL; C. neoformans MFC (C. neoformans ATCC90113): >20 µg/mL; C. neoformans MIC (C. neoformans ATCC90113): >20 µg/mL; P. falciparum (W2) IC50 (P. falciparum (W2); CQ-resistant W2 strain, 72 h): NA (NA, not active); C. glabrata IC50 (C. glabrata ATCC90030): NA (NA, no activity at the highest test concentration of 20 μg/mL); C. glabrata MFC (C. glabrata ATCC90030): NA (NA, no activity at the highest test concentration of 20 μg/mL); C. glabrata MIC (C. glabrata ATCC90030): NA (NA, no activity at the highest test concentration of 20 μg/mL); IC50 (concentration that affords 50% growth inhibition), M. intracellulare [4, 6]: NA (NA, no activity at the highest test concentration of 20 μg/mL); MBC (minimum bactericidal concentration), M. intracellulare [4, 6]: NA (NA, no activity at the highest test concentration of 20 μg/mL); MIC, M. intracellulare [4, 6]: NA (NA, no activity at the highest test concentration of 20 μg/mL); P. falciparum (D6) IC50 (P. falciparum (D6); CQ-sensitive D6 strain, 72 h): NA (NA, not active); IC50 (concentration that affords 50% growth inhibition), MRSA (MRSA (ATCC33591); [7]): NA (NA, no activity at the highest test concentration of 20 μg/mL); MBC (minimum bactericidal concentration), MRSA (MRSA (ATCC33591); [7]): NA (NA, no activity at the highest test concentration of 20 μg/mL); MIC, MRSA (MRSA (ATCC33591); [7]): NA (NA, no activity at the highest test concentration of 20 μg/mL); C. krusei IC50 (C. krusei ATCC6258): NA (NA, no activity at the highest test concentration of 20 μg/mL); C. krusei MFC (C. krusei ATCC6258): NA (NA, no activity at the highest test concentration of 20 μg/mL); C. krusei MIC (C. krusei ATCC6258): NA (NA, no activity at the highest test concentration of 20 μg/mL); C. albicans IC50 (C. albicans ATCC90028): NA (NA, no activity at the highest test concentration of 20 μg/mL); C. albicans MFC (C. albicans ATCC90028): NA (NA, no activity at the highest test concentration of 20 μg/mL); C. albicans MIC (C. albicans ATCC90028): NA (NA, no activity at the highest test concentration of 20 μg/mL); A. fumigatus IC50 (A. fumigatus ATCC 90906): NA (NA, no activity at the highest test concentration of 20 μg/mL); A. fumigatus MFC (A. fumigatus ATCC 90906): NA (NA, no activity at the highest test concentration of 20 μg/mL); A. fumigatus MIC (A. fumigatus ATCC 90906): NA (NA, no activity at the highest test concentration of 20 μg/mL)
